Measurements as given in ChEMBL document CHEMBL1147231, “Cytotoxic and antimalarial beta-carboline alkaloids from the roots of Eurycoma longifolia” (J Nat Prod, 2003).
In brackets after ≈: the same amount, converted by molar mass. Activity calls are given as the source filed them. The calls are words filed in the database; no cut-off is given here.

Key:
A549 = assay: Cytotoxicity against human A549 cells by SRB assay; format: functional; conditions: for EC50: Homo sapiens, A549, read-out: ED50 (the source's name)
Procedure, shortened: (§1)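 Sulforhodamine B assay on human lung (A549) and breast (MCF-7) cancer cell lines; ED50 taken as the compound concentration giving 50% reduction in absorbance at 562 nm relative to untreated cells.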

MCF7 = assay: Cytotoxicity against human MCF7 cells by SRB assay; format: functional; conditions: for EC50: Homo sapiens, MCF7, read-out: ED50 (the source's name); procedure, shortened: as §1
Plasmodium falciparum [1] = assay: Antimalarial activity against Plasmodium falciparum W2; format: functional, organism-based
Procedure, shortened: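 In vitro drug susceptibility measured by parasite incorporation of radiolabeled hypoxanthine (modified Desjardins method); mefloquine and chloroquine run in parallel as positive controls.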

Plasmodium falciparum [2] = assay: Antimalarial activity against Plasmodium falciparum D6; format: functional, organism-based
Procedure, shortened: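 Drug susceptibility in vitro by modified Desjardins method with Milhous modifications. Read-out is parasite incorporation of radiolabelled hypoxanthine. Mefloquine and chloroquine were run in parallel as positive controls.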

IC50 (Plasmodium falciparum [1]) [µg/mL]	SMILES	EC50 (A549) [µg/mL]	EC50 (MCF7) [µg/mL]	inhibition (INH) (A549) [%]	Activity (A549)	inhibition (INH) (MCF7) [%]	IC50 (Plasmodium falciparum [2]) [µg/mL]
2.34 (≈ 9.89 µM)	O=c1ccc2nccc3c4ccc(O)cc4n1c23	10 (≈ 42.3 µM)	19.6 (≈ 83 µM)	–	–	–	–
–	COc1ccc2c3ccnc4ccc(=O)n(c2c1)c43	< 2.5	4.5 (≈ 18 µM)	55	–	–	–
2.24 (≈ 10.2 µM)	O=c1ccc2nccc3c4ccccc4n1c23 [CANTHIN-6-ONE]	3.6 (≈ 16.3 µM)	7.3 (≈ 33.1 µM)	–	–	–	–
–	O=C(O)CCc1nccc2c1[nH]c1ccccc12	–	> 20	–	inactive	8	–
–	COc1ccc2c(c1)[nH]c1c(CCC(=O)O)nccc12	> 20	> 20	7	–	15	–
–	COc1ccc2c3cc[n+]([O-])c4ccc(=O)n(c2c1)c34	18.5 (≈ 69.5 µM)	18.9 (≈ 71 µM)	–	–	–	–

SMILES	IC50 (Plasmodium falciparum [1]) [µg/mL]	EC50 (A549) [µg/mL]	EC50 (MCF7) [µg/mL]	inhibition (INH) (A549) [%]	Activity (A549)	inhibition (INH) (MCF7) [%]	IC50 (Plasmodium falciparum [2]) [µg/mL]
COc1c(O)c2nccc3c4ccccc4n(c1=O)c23 [PICRASIDINE Q]	3.52 (≈ 13.2 µM)	16.2 (≈ 60.8 µM)	18.1 (≈ 68 µM)	–	–	–	2.96 (≈ 11.1 µM)
